# Source: ChEMBL document CHEMBL1158042, “Carneic acids A and B, chemotaxonomically significant antimicrobial agents from the xylariaceous ascomycete Hypoxylon carneum” (2006)
# Starred links: 1 amine or outer side, 2 acyl side, 3 side chain; linkers in the order of their positions; H or OH if unused. Positions of bridges follow the written chain, without caps; N, C: chain ends. Non-standard residues stand in square brackets, D forms with d. Residues, ends and D or L forms follow the SMILES beside them. Chains are numbered I, II in the order given. Actinocin(1to9) = Cc1c2oc3c(C)ccc(C(=O)[*:2])c3nc-2c(C(=O)[*:1])c(N)c1=O; NMeV = CN[C@H](C(=O)O)C(C)C; Sar = CNCC(=O)O
# Key:
# Format in all cases: functional
# Bacillus subtilis = test: Antimicrobial activity against Bacillus subtilis ATCC 6633 after 18 hrs; conditions: ATCC 6633, 18 h
# Procedure, shortened: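 Serial broth dilution in microtiter wells. Compounds in MeOH were dispensed and the solvent evaporated in vacuo. Inoculum came from an overnight nutrient broth culture, adjusted to 10⁵ cells per mL, in NB medium. Incubation was 18 h. MIC was read as the minimal inhibitory concentration.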
# Yarrowia lipolytica = test: Antimicrobial activity against Yarrowia lipolytica HT20after 24 hrs
# Procedure, shortened: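 Yeast tested by serial dilution in YMG medium. Compound films were left in wells after MeOH evaporation in vacuo. Inoculum came from an overnight YMG culture, adjusted to 10⁵ cells per mL. After 24 h incubation, the minimal inhibitory concentration was determined.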
# Mucor hiemalis = test: Antimicrobial activity against Mucor hiemalis DSM 63298 after 24 hrs; conditions: DSM 63298, 24 h
# Procedure, shortened: (§1)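 Serial dilution in microtiter wells with YMG medium. Compounds in MeOH were dispensed and dried in vacuo. Spores were rinsed from well-grown 9-day-old YMG agar cultures with […], then adjusted to 10⁵ per mL. Concentrations ranged from 100 to 0.1 µg mL^-1 (eight levels). Incubation was 24 h. MIC was recorded.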
# Penicillium griseofulvum = test: Antimicrobial activity against Penicillium griseofulvum DSM 847 after 24 hrs; conditions: DSM 847, 24 h; procedure, shortened: as §1
# Stachybotrys chartarum = test: Antimicrobial activity against Stachybotrys chartarum DSM 2144 after 24 hrs; conditions: DSM 2144, 24 h; procedure, shortened: as §1
# Trichoderma harzianum = test: Antimicrobial activity against Trichoderma harzianum ATCC 64870 after 24 hrs; conditions: ATCC 64870, 24 h; procedure, shortened: as §1
SMILES,MIC (Bacillus subtilis) [µg/mL],MIC (Yarrowia lipolytica) [µg/mL],MIC (Mucor hiemalis) [µg/mL],MIC (Penicillium griseofulvum) [µg/mL],MIC (Stachybotrys chartarum) [µg/mL],MIC (Trichoderma harzianum) [µg/mL]
"Cc1c2oc3c(C)ccc(C(=O)N[C@@H]4C(=O)N[C@H](C(C)C)C(=O)N5CCC[C@H]5C(=O)N(C)CC(=O)N(C)[C@@H](C(C)C)C(=O)O[C@@H]4C)c3nc-2c(C(=O)N[C@@H]2C(=O)N[C@H](C(C)C)C(=O)N3CCC[C@H]3C(=O)N(C)CC(=O)N(C)[C@@H](C(C)C)C(=O)O[C@@H]2C)c(N)c1=O [DACTINOMYCIN] (I: T[dV]P[Sar][NMeV] / II: T[dV]P[Sar][NMeV]; ester I:1-I:C, II:1-II:C; linker I:N-II:N via Actinocin(1to9))",> 100,6.25,3.12,3.12,3.12,6.25
Oc1cccc2c(-c3ccc(O)c4c(O)cccc34)ccc(O)c12,100,> 100,100,> 100,> 100,> 100
C/C=C(\C)[C@H]1C(C)=C[C@@H]2[C@@H]([C@H]1/C=C/C=C/C(=O)O)[C@H](C)CC[C@H]2O [CARNEIC ACID A],50,25,12.5,12,25,50

# Continued by falling MIC (Bacillus subtilis), values first:
MIC (Bacillus subtilis) [µg/mL],MIC (Yarrowia lipolytica) [µg/mL],MIC (Mucor hiemalis) [µg/mL],MIC (Penicillium griseofulvum) [µg/mL],MIC (Stachybotrys chartarum) [µg/mL],MIC (Trichoderma harzianum) [µg/mL],SMILES
50,100,25,> 100,100,> 100,CC(=O)OC/C=C/C1=CC2=C(CO1)C(=O)[C@](C)(O)[C@H](OC(=O)c1c(C)cc(O)cc1O)C2 [RUBIGINOSIN A]
50,25,12.5,25,25,50,CC1=C[C@@H]2[C@@H]([C@@H](/C=C/C=C/C(=O)O)[C@H]1/C(C)=C/CO)[C@H](C)CC[C@H]2O [CARNEIC ACID B]
3.12,> 100,> 100,> 100,> 100,> 100,CC1(C)S[C@@H]2[C@H](NC(=O)Cc3ccccc3)C(=O)N2[C@H]1C(=O)O [PENICILLIN G]
